Tests used:
[1] = Permeability of the compound at 10 uM after 30 mins by PAMPA; type: ADME; conditions: read-out: permeability
[2] = Intrinsic clearance in human liver microsomes after 0.5 to 4 hrs by UPLC-MS analysis; type: ADME; conditions: read-out: CLH
Plasma [3] = test: Stability in human plasma assessed as compound stability time by UPLC-MS analysis; type: ADME, cell-free
[4] = Stability of the compound in phosphate buffered saline assessed as compound stability time at pH 7.4 by UPLC-MS analysis; type: physicochemical; conditions: buffer
[5] = Intrinsic clearance in CD-1 mouse liver microsomes after 0.5 to 4 hrs by UPLC-MS analysis; type: ADME; conditions: read-out: CLH
[6] = Half life in dog liver microsomes by UPLC-MS analysis; type: ADME, Canis lupus familiaris
[7] = Intrinsic clearance in rat liver microsomes after 0.5 to 4 hrs by UPLC-MS analysis; type: ADME; conditions: read-out: CLH
[8] = Stability of the compound in phosphate buffered saline assessed as compound stability time at pH 5 by UPLC-MS analysis; type: physicochemical; conditions: buffer
[9] = Intrinsic clearance in dog liver microsomes after 0.5 to 4 hrs by UPLC-MS analysis; type: ADME, Canis lupus familiaris; conditions: read-out: CLH
Plasma [10] = test: Stability in mouse plasma assessed as compound stability time by UPLC-MS analysis; type: ADME, cell-free
Plasma [11] = test: Stability in rat plasma assessed as compound stability time by UPLC-MS analysis; type: ADME, cell-free
[12] = Stability of the compound in phosphate buffered saline assessed as compound stability time at pH 3 by UPLC-MS analysis; type: physicochemical; conditions: buffer
[13] = Half life in CD-1 mouse liver microsomes by UPLC-MS analysis; type: ADME
[14] = Half life in rat liver microsomes by UPLC-MS analysis; type: ADME
[15] = Half life in human liver microsomes by UPLC-MS analysis; type: ADME
[16] = Cmax in C57BL/6 mouse at 20 mg/kg, iv by UPLC-MS analysis; type: ADME, organism-based; design: dose 20 mg/kg, route intravenous; conditions: in vivo
Method in brief: (§1)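 Female C57BL/6 mice, 22-27 g; single tail-vein injection at 10 or 20 mg/kg (vehicle groups at 0) in EtOH/PPG/PBS pH 7.4 5/45/50 with HβCD 10 mM and 5% DMSO, 4 ml/kg. Blood taken at 5, 15, 30 min, 1, 4, 24 h, one mouse per time point, and at 48 h. EDTA plasma mixed with acetonitrile containing warfarin internal standard; UPLC/MS quantitation by peak-area ratio.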

Mus musculus [17] = organism: Mus musculus; test: Drug metabolism in C57BL/6 mouse assessed as 4-(5-amino-3-(pyridin-2-yl)-1H-1,2,4-triazol-1-yl)quinazoline-6,7,8-triol formation by qualitative tandem mass spectrometric analysis; type: ADME, organism-based; conditions: in vivo
[18] = Half life in C57BL/6 mouse at 10 mg/kg, iv; type: ADME, organism-based; conditions: in vivo; method in brief: as §1
Mus musculus [19] = organism: Mus musculus; test: Drug metabolism in C57BL/6 mouse assessed as (2S,3S,4S,5R,6S)-6-(4-(5-amino-3-(pyridin-2-yl)-1H-1,2,4-triazol-1-yl)-7-methoxyquinazolin-6-yloxy)-3,4,5-trihydroxytetrahydro-2H-pyran-2-carboxylic acid formation by qualitative tandem mass spectrometric analysis; type: ADME, organism-based; conditions: in vivo
Mus musculus [20] = organism: Mus musculus; test: Drug metabolism in C57BL/6 mouse assessed as 4-(5-amino-3-(pyridin-2-yl)-1H-1,2,4-triazol-1-yl)-7-methoxyquinazolin-6-ol formation by qualitative tandem mass spectrometric analysis; type: ADME, organism-based; conditions: in vivo
[21] = Clearance in C57BL/6 mouse at 10 mg/kg, iv; type: ADME, organism-based; conditions: in vivo; method in brief: as §1
[22] = Half life of the compound in aqueous buffer; type: physicochemical
[23] = Tmax in C57BL/6 mouse at 20 mg/kg, iv by UPLC-MS analysis; type: ADME, organism-based; conditions: in vivo
Method in brief: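 Female C57BL/6 mice (22-27 g) received a single tail-vein injection at 4 ml/kg in 5/45/50 EtOH/PPG/PBS (pH 7.4) with 10 mM HβCD and 5% DMSO. Groups were 0, 10 and 20 mg/kg. Blood was drawn retro-orbitally at 5, 15, 30 min, 1, 4, 24 and 48 h into EDTA. Plasma was precipitated with acetonitrile containing 2 uM warfarin as internal standard and quantified by UPLC/MS from the analyte/internal-standard peak-area ratio.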

Mus musculus [24] = organism: Mus musculus; test: Drug level in C57BL/6 mouse treated with 1-(6,7-Dimethoxyquinazolin-4-yl)-3-(pyridin-2-yl)-1H-1,2,4-triazol-5-amine by qualitative tandem mass spectrometric analysis; type: ADME, organism-based; conditions: in vivo
[25] = Half life in C57BL/6 mouse at 20 mg/kg, iv by UPLC-MS analysis; type: ADME, organism-based; conditions: in vivo; method in brief: as §1

Papp at 0.5 h, 10 µM [1] [×10⁻⁶ cm/s]	CLint scaled [2] [mL/min/kg]	Stability (Plasma [3]) [h]	Stability [4] [h]	CLint scaled [5] [mL/min/kg]	half-life [6] [h]	CLint scaled [7] [mL/min/kg]	Stability [8] [h]	CLint scaled [9] [mL/min/kg]	Stability (Plasma [10]) [h]	Stability (Plasma [11]) [h]	Stability [12] [h]	half-life [13] [h]	half-life [14] [h]	half-life [15] [h]	Cmax [16] [µM]	Drug metabolism (Mus musculus [24])	SMILES	further results
432	18.8	> 24	> 24	329	> 4	45.1	> 24	< 7.9	> 24	> 24	> 24	0.2	1	1.1	–	–	COc1cc2ncnc(-n3nc(-c4ccccn4)nc3N)c2cc1OCCCNC(=O)OC(C)C	–
95.9	6.1	> 48	> 48	61.7	0.6	57.8	> 48	52.5	> 48	19	> 48	0.9	0.8	3.4	4	–	COc1cc2ncnc(-n3nc(-c4ccccn4)nc3N)c2cc1OC	Drug metabolism (Mus musculus [17]): metabolite_detected; half-life [18]: 1 h; Drug metabolism (Mus musculus [19]): metabolite_detected; Drug metabolism (Mus musculus [20]): metabolite_detected; clearance [21]: 2.67 mL/min; half-life [22]: > 48 h; Tmax [23]: 5 min
–	–	–	–	–	–	–	–	–	–	–	–	–	–	–	–	metabolite_detected	COc1cc2ncnc(-n3nc(-c4ccccn4)nc3N)c2cc1O	–
16.6	12.9	> 48	> 48	22.9	> 4	< 11.7	> 48	< 8.3	> 48	–	> 48	2.4	> 4	1.6	5.8	–	COCCOc1cc2ncnc(-n3nc(-c4ccccn4)nc3N)c2cc1OCCOC	–
–	–	–	–	–	–	–	–	–	–	–	–	–	–	–	–	metabolite_detected	Nc1nc(-c2ccccn2)nn1-c1ncnc2c(O)c(O)c(O)cc12	–
–	–	–	–	–	–	–	–	–	–	–	–	–	–	–	–	metabolite_detected	COc1cc2ncnc(-n3nc(-c4ccccn4)nc3N)c2cc1O[C@@H]1O[C@H](C(=O)O)[C@@H](O)[C@H](O)[C@H]1O	–
196	< 5.2	> 48	> 24	27.1	> 4	< 11.7	> 24	< 8.3	> 48	> 24	> 24	2	> 4	> 4	9.5	–	COCCOc1cc2c(-n3nc(-c4ccccn4)nc3N)ncnc2cc1OC	half-life [25]: 19 h
